{"source": "PubChem BioAssay AID1217", "about": "(Sanford-Burnham Center for Chemical Genomics, 2008)", "note": "Out of some 190,000 compounds screened, about 1,300 (0.68%) were called active.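 The calls were made as follows: active = primary screen inhibition at 20 µM above a set limit (cut at about 50% in these data); inactive = the rest.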 The list comes from a sample in which actives are over-represented; it also holds similar structures and randomly drawn compounds.", "data": [{"tested_on": "diaphorase (Clostridium kluyveri)", "assay": "compounds blocking diaphorase resazurin reduction – biochemical, uHTS, resorufin fluorescence, counter-screen for diaphorase-coupled primary assays, primary screen (AID 1217);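 also: plate controls were DMSO with full reaction for no effect and wells lacking NADH for full effect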", "settings": "diaphorase resazurin-to-resorufin fluorescence, NADH, 16 min; at 20 µM; hits give high values; bacterial (C. kluyveri) enzyme, not human", "summary_of_the_method": "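System: Bacterial diaphorase enzyme (C. kluyveri) | Incubation: 16-min room-temperature incubation before reading | Benchmarks: No-NADH positive control and DMSO neutral control | Measured by: Resorufin fluorescence 544/590 nm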", "values": [{"smiles": "N#CC1(NC(=O)COc2ccc3oc4ccccc4c3c2)CCCCC1", "inhibition": "-0.7% (inactive)"}, {"smiles": "CCN(CC)c1ccc2oc(=O)c(C)nc2c1", "inhibition": "62.3% (active)"}, {"smiles": "COCCCNC(=S)NC(=O)c1ccc([N+](=O)[O-])cc1", "inhibition": "9.4% (inactive)"}, {"smiles": "Clc1ccccc1CSc1nnc(-c2ccco2)c(-c2ccco2)n1", "inhibition": "46.2% (inactive)"}, {"smiles": "Cc1cccc(NC(=S)NCCc2ccc(F)cc2)c1C", "inhibition": "1.1% (inactive)"}, {"smiles": "Cc1cccc(Oc2c([N+](=O)[O-])c(=O)n(C)c3ccccc23)c1", "inhibition": "94.1% (active)"}, {"smiles": "COC(=O)c1ccc(OCC(=O)NC(C)(C)C)cc1", "inhibition": "-15.5% (inactive)"}, {"smiles": "COc1cccc(CNn2cn[nH]c2=S)c1OCc1ccccc1", "inhibition": "79.8% (active)"}, {"smiles": "CC(/C=N/NC(=O)c1cc(-c2ccc3ccccc3c2)n[nH]1)=C\\c1ccco1", "inhibition": "5.2% (inactive)"}, {"smiles": "CCN1C(=O)c2cccc3c(N)ccc1c23", "inhibition": "57.3% (active)"}, {"smiles": "CC(C)N1CCC(N2CCN(Cc3cccnc3)CC2CCO)CC1", "note": "(stereo unspecified)", "inhibition": "-0.8% (inactive)"}, {"smiles": "CC(=O)Nc1ccc(NC(=O)c2sc3nc4c(c(-c5ccc(C)cc5)c3c2N)CCC4)cc1", "inhibition": "51.1% (active)"}, {"smiles": "CCOc1ccc(-n2c(O)c(/C=N/Nc3nc(C)cc(C)n3)c3ccccc3c2=O)cc1", "inhibition": "-1.1% (inactive)"}, {"smiles": "Cc1ccc(S(=O)(=O)N/N=C\\c2cc3c(cc2[N+](=O)[O-])OCO3)cc1", "inhibition": "37.8% (inactive)"}, {"smiles": "Brc1cc(/C=N/n2cnnc2)oc1Br", "inhibition": "-5.6% (inactive)"}, {"smiles": "CCN(CC)c1ccc2cc(C(=O)O)c(=O)oc2c1", "inhibition": "11.2% (inactive)"}, {"smiles": "CC(C)(C)NC(=O)COc1ccc(CNc2ccc3[nH]c(=O)[nH]c3c2)cc1", "inhibition": "54.2% (active)"}, {"smiles": "Cc1nn(-c2ccccc2)c(C)c1C(=O)OCC(=O)NC(=O)NC1CCCCC1", "inhibition": "57.3% (active)"}, {"smiles": "C/C(=N\\Nc1ccc([N+](=O)[O-])cc1)c1ccc(-n2nncc2C(C)(C)C)cc1", "inhibition": "5% (inactive)"}, {"smiles": "COc1cccc(CC2(CO)CCCN(Cc3nc(-c4cccs4)oc3C)C2)c1", "note": "(stereo unspecified)", "inhibition": "17.2% (inactive)"}, {"smiles": "CC(=O)c1c(O)cc2n(c1=O)-c1ccc(Cl)cc1C2(C)C", "inhibition": "18.3% (inactive)"}, {"smiles": "C=CCNC(=S)NNC(=O)COc1c(Cl)cc(Cl)cc1Cl", "inhibition": "10.5% (inactive)"}, {"smiles": "COc1ccc(N(C)S(=O)(=O)c2cccc3nsnc23)cc1", "inhibition": "3.7% (inactive)"}, {"smiles": "O=C(Cc1ccccc1)NCC1OCCc2ccccc21", "note": "(stereo unspecified)", "inhibition": "24.1% (inactive)"}, {"smiles": "COc1ccc(NS(=O)(=O)c2cc(NC(=O)CC(=O)c3ccc([N+](=O)[O-])cc3)ccc2C)cc1", "inhibition": "-19.9% (inactive)"}, {"smiles": "O=C(CN1CCOCC1)Nc1c(-c2ccccc2)c2cc(Br)ccc2[nH]c1=O", "inhibition": "12.8% (inactive)"}, {"smiles": "CCOc1ccc(-c2n[nH]c(=S)n2/N=C/c2cc3c(cc2[N+](=O)[O-])OCO3)cc1", "inhibition": "41.6% (inactive)"}, {"smiles": "c1ccc(CSc2nnc(-c3ccco3)c(-c3ccco3)n2)cc1", "inhibition": "52.9% (active)"}, {"smiles": "COc1ccc(N2CCN(CCCNC(=O)C3CCN(S(=O)(=O)N4CCOCC4)CC3)CC2)cc1", "inhibition": "0.3% (inactive)"}, {"smiles": "CN(CC#CCC(c1ccccc1)c1ccccc1)C(C)(C)C", "inhibition": "17.9% (inactive)"}, {"smiles": "CC(C)(C)C1CCC(C(=O)Nc2cccnc2)CC1", "note": "(stereo unspecified)", "inhibition": "6.1% (inactive)"}, {"smiles": "Cc1cccc(NC(=O)CSc2nnc(-c3ccco3)o2)c1", "inhibition": "9.8% (inactive)"}, {"smiles": "CCc1ccc(N(CC(=O)Nc2sc3c(c2C(=O)OC)CCCC3)S(C)(=O)=O)cc1", "inhibition": "28.6% (inactive)"}, {"smiles": "CC1CC1C(=O)OCC(=O)c1c(N)n(C)c(=O)n(C)c1=O", "note": "(stereo unspecified)", "inhibition": "-19.7% (inactive)"}, {"smiles": "Cc1cc(C)n(CC(=O)Nc2ccc([N+](=O)[O-])cc2)n1", "inhibition": "19.4% (inactive)"}, {"smiles": "Cc1nn(C)cc1C(=O)Nc1ccccc1Br", "inhibition": "13.9% (inactive)"}, {"smiles": "Cc1ccc(NC(=O)c2sccc2C)cc1[N+](=O)[O-]", "inhibition": "12.8% (inactive)"}, {"smiles": "CCn1c(O)c(N=NC2=NC(=O)CS2)c2cc(C)ccc21", "inhibition": "86.4% (active)"}, {"smiles": "Cn1cnnc1SCc1nnc(-c2ccccc2Br)o1", "inhibition": "4.8% (inactive)"}, {"smiles": "Cc1c(Cl)cccc1NC(=O)CSc1ccc(-c2cccnc2)nn1", "inhibition": "-1.3% (inactive)"}, {"smiles": "CCCc1[nH]nc2c1C(c1c(C)nn(-c3ccccc3)c1Cl)C(C#N)=C(N)O2", "note": "(stereo unspecified)", "inhibition": "26.8% (inactive)"}, {"smiles": "Cc1nc(-c2ccccc2)cn2c1nc1ccccc12", "inhibition": "16% (inactive)"}, {"smiles": "C/C(O)=C\\c1nc(=O)c2c(C)cc(C)nc2n1-c1ccccc1", "inhibition": "13.4% (inactive)"}, {"smiles": "COc1ccc(NC(=O)Nc2ccc3nsnc3c2)cc1", "inhibition": "15.1% (inactive)"}, {"smiles": "COc1ccc(OC)c2[nH]c(=O)c(CCNC(=O)C(=O)c3c[nH]c4ccccc34)cc12", "inhibition": "66.1% (active)"}, {"smiles": "O=C(CSc1nnc(-c2cccnc2)n1Cc1ccco1)c1ccc(Cl)c(Cl)c1", "inhibition": "4% (inactive)"}, {"smiles": "O=C1CC(=O)Nc2cc(S(=O)(=O)N3CCN(c4cccc(C(F)(F)F)c4)CC3)ccc2N1", "inhibition": "0.3% (inactive)"}, {"smiles": "CCOC(=O)C1CCN(C(=O)C2(NC(=O)Nc3cccc(F)c3)CCCCC2)CC1", "inhibition": "-16.4% (inactive)"}, {"smiles": "O=C(CCn1ccc([N+](=O)[O-])n1)Nc1nccs1", "inhibition": "9.2% (inactive)"}, {"smiles": "CCn1cc(C(=O)NCc2ccc3c(c2)OCO3)c2cc(OC)c(OC)cc2c1=O", "inhibition": "59.4% (active)"}, {"smiles": "COC(=O)C[n+]1cccc2ccccc21", "inhibition": "2.1% (inactive)"}, {"smiles": "Cc1cc(C)cc(OCc2nnc(SCC(=O)Nc3ccccc3)o2)c1", "inhibition": "8.2% (inactive)"}, {"smiles": "CC(=O)Nc1ccc(OCC(=O)NCc2ccc(C)cc2)cc1", "inhibition": "11.1% (inactive)"}, {"smiles": "COC(=O)c1ccc(CSc2nc3ccccc3c(=O)n2-c2cccc(OC)c2)o1", "inhibition": "39.9% (inactive)"}, {"smiles": "O=C(N/N=C/c1ccc2c(c1)OCO2)C(=O)N1CCCC1", "inhibition": "-1.9% (inactive)"}, {"smiles": "Cc1coc2c(O)cc3c(c12)OC1(N2CCCCC2)C(=O)NCCCC31", "note": "(stereo unspecified)", "inhibition": "56.1% (active)"}, {"smiles": "CCOc1ccc(-n2c(O)c(/C=N/c3ccnn3Cc3ccncc3)c3ccccc3c2=O)cc1", "inhibition": "-12.9% (inactive)"}, {"smiles": "COc1ccc(OC)c(Nc2nc(-c3ccc(O)c(O)c3)cs2)c1", "inhibition": "57.4% (active)"}, {"smiles": "NC(=O)c1sc2nc3c(c(-c4ccccc4)c2c1N)CCC3", "inhibition": "36.8% (inactive)"}, {"smiles": "COc1ccc(C(=O)NC(=S)NNC(=O)CCc2ccccc2)cc1", "inhibition": "54% (active)"}, {"smiles": "CN(Cc1ccccc1)C(=O)COC(=O)c1ccccc1Nc1ccccc1", "inhibition": "28.3% (inactive)"}, {"smiles": "Cc1ccc(-n2[nH]c(C)c(/C=N/NC(=O)c3cccc([N+](=O)[O-])c3)c2=O)cc1C", "inhibition": "22% (inactive)"}, {"smiles": "N#CC1=C(N)Oc2[nH]c(=S)[nH]c(=O)c2C12C(=O)Nc1ccccc12", "note": "(stereo unspecified)", "inhibition": "25.5% (inactive)"}, {"smiles": "COCCN(C(=O)CCC(=O)Nc1nccs1)C(C(=O)NC(C)(C)C)c1ccc(Cl)cc1", "note": "(stereo unspecified)", "inhibition": "10.1% (inactive)"}, {"smiles": "Cc1cc(C)cc(NC(=O)Cn2cnc3c(nnn3Cc3ccc(F)cc3)c2=O)c1", "inhibition": "1.8% (inactive)"}, {"smiles": "CC(/C=N/NC(=O)c1ccncc1)=C\\c1ccco1", "inhibition": "5.5% (inactive)"}, {"smiles": "O=c1[nH]n2c(=O)c3c([nH]c2c1N=Nc1ccccc1)CCC3", "inhibition": "20.3% (inactive)"}, {"smiles": "CCOC(=O)N1CCN(C(=O)Cc2ccc(-n3c(=S)[nH]c4ccccc4c3=O)cc2)CC1", "inhibition": "51.3% (active)"}, {"smiles": "COc1cc2sc(C)nc2cc1C", "inhibition": "6% (inactive)"}, {"smiles": "CN1CCN(/N=C/c2ccc(-c3ccc([N+](=O)[O-])cc3)o2)CC1", "inhibition": "-3.7% (inactive)"}, {"smiles": "CCN(CC)C(=O)Cn1cc(S(=O)(=O)CC(=O)NCc2ccc3c(c2)OCO3)c2ccccc21", "inhibition": "10.1% (inactive)"}, {"smiles": "O=C(CSc1ccc(-c2ccco2)nn1)NCc1ccc2c(c1)OCO2", "inhibition": "18.6% (inactive)"}, {"smiles": "COc1ccc(C=Nc2cccc3ncccc23)cc1", "inhibition": "39.7% (inactive)"}, {"smiles": "O=C(NNC(=O)C1CCN(c2ncccn2)CC1)c1ccccc1", "inhibition": "-1.9% (inactive)"}, {"smiles": "CC(C)c1ccc(Nc2nnc(SCC(=O)c3nnc(-c4ccccc4)o3)s2)cc1", "inhibition": "18.8% (inactive)"}, {"smiles": "CCN(CC)c1ccc2cc(C(N)=O)/c(=N\\NC(=O)c3ccncc3)oc2c1", "inhibition": "25% (inactive)"}, {"smiles": "OC(C#CCN1CCOCC1)(c1ccccc1)C1CCCCC1", "note": "(stereo unspecified)", "inhibition": "-10.7% (inactive)"}, {"smiles": "CCCCCC(=O)NC(=S)NNC(=O)c1ccc([N+](=O)[O-])cc1", "inhibition": "54.7% (active)"}, {"smiles": "C#Cc1ccc([C@@H]2C=C(C(=O)O)O[C@H](OCCCCO)C2)cc1", "inhibition": "15% (inactive)"}, {"smiles": "COc1ccc(/C=C/CN2CCN(Cc3ccc(C)cc3)C(CCO)C2)cc1", "note": "(stereo unspecified)", "inhibition": "7.2% (inactive)"}, {"smiles": "COc1ccc2c(c1)C(C)=CC(C)(C)N2C(=O)Nc1ccccc1", "inhibition": "74.3% (active)"}, {"smiles": "Cc1ccc(S(=O)(=O)N(C)C)cc1NC(=O)/C=C/c1cccs1", "inhibition": "15.5% (inactive)"}, {"smiles": "O=C(/C=C/c1ccc(F)cc1)NCCNC(=O)/C=C/c1ccc(F)cc1", "inhibition": "3.6% (inactive)"}, {"smiles": "COC(=O)C1=C(C)NC(=O)CC1c1ccccc1OC", "note": "(stereo unspecified)", "inhibition": "6.8% (inactive)"}, {"smiles": "CC(=O)NC(Cc1ccccc1)C(=O)NC1CCN(c2ncccc2[N+](=O)[O-])CC1", "note": "(stereo unspecified)", "inhibition": "15.7% (inactive)"}, {"smiles": "O=c1c(-c2ccccc2)coc2cc(O)ccc12", "inhibition": "-8.4% (inactive)"}, {"smiles": "O=C(Cc1ccc(-n2c(=O)[nH]c3ccccc3c2=O)cc1)N1CCN(c2cccc(Cl)c2)CC1", "inhibition": "19.4% (inactive)"}, {"smiles": "c1ccc(C2=Nc3cccc4cccc(c34)N2)cc1", "inhibition": "27% (inactive)"}, {"smiles": "COc1cc(/C=N/n2c(C)n[nH]c2=S)ccc1OCc1ccccc1", "inhibition": "32% (inactive)"}, {"smiles": "Cc1ccc2[nH]c(=O)c(CC=C(Cl)Cl)c(C)c2c1", "inhibition": "7.7% (inactive)"}, {"smiles": "O=C(Oc1cccc(NC2=NS(=O)(=O)c3ccccc32)c1)c1ccncc1", "inhibition": "50.9% (active)"}]}]}
